Data published in ChEMBL document CHEMBL1124035, “1-Amino-substituted 4-methyl-5H-pyrido[4,3-b]indoles (gamma-carbolines) as tricyclic analogues of ellipticines: a new class of antineoplastic agents” (1988).
Several values for one entry are separate records, joined by “and”; a condition that tells them apart may be missing. Identical values can stand only once.

Tests used:
Calf thymus DNA = assay: Apparent DNA affinity constant; type: nucleic-acid assay; settings: Bos taurus
Outline: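 Apparent DNA affinity constant was measured by competition with ethidium bromide. Buffer was 20 mM Na2HPO4/NaH2PO4, 0.1 M NaCl, 1 mM EDTA, pH 7.4, with calf thymus DNA at 10 μg/mL. Values are given in 10^6 M⁻¹.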

L1210 = assay: Ability to reduce the cell count to 50% in L1210 culture cells; type: functional; settings: Mus musculus, read-out: ID50 (the source's name)
Outline: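 L1210 cells in exponential growth in RPMI 1640 with 2 mM glutamine, penicillin/streptomycin and 10% FCS, 37 °C, 5% CO2. Drugs dissolved in distilled water were added to cells at 0.8 × 10^5 cells/mL for 48 h, then cells were counted. ID50 is the concentration halving cell proliferation versus controls, from regression of dose-response data; mean of two independent experiments.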

Mus musculus [1] = assay: Median survival day of B16 melanoma infected mice when a dose of 1.25 mg/kg administered intraperitoneally; type: functional; settings: route intraperitoneal
Outline: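 B16 melanoma in hybrid BD F1 mice. At D0 each mouse was inoculated ip with 0.5 mL of homogenate made from 1 g of tumour in 10 mL of physiological serum. Compounds were given ip daily at the stated doses for 9 days (D1-9), with cis-platinum 0.5 mg/kg under the same schedule as positive control.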

Mus musculus [2] = assay: Median survival day in P388 leukemia model when a dose of 10 mg/kg administered intraperitoneally; type: functional; settings: route intraperitoneal
Outline: (§1)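 P388 leukaemia in CDF1 hybrid mice, 10 per group. At D0, 10^6 viable cells were inoculated ip, followed by a single ip dose of drug in distilled water on D1. Weight change, median survival day, T/C (treated/control median survival × 100) and survivors at D30 were recorded. Controls were 20 mice.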

Mus musculus [3] = assay: Antitumor activity against B16 melanoma cells at a dose of 2.5 mg/kg administered intraperitoneally to mice; type: functional; settings: route intraperitoneal
Outline: (§2)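 Hybrid BD F1 mice were inoculated ip at D0 with 0.5 mL of B16 melanoma homogenate (1 g tumor in 10 mL physiological serum). Drugs were given ip daily D1-9. Cisplatin 0.5 mg/kg was the positive control under the same schedule.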

Mus musculus [4] = assay: Antitumor activity against P388 leukemia in mice at a dose of 10 mg/kg administered intraperitoneally for 5 days; type: functional; settings: route intraperitoneal
Outline: (§3)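 CDF1 hybrid male or female mice, 10 per group, were inoculated ip with 10^6 viable P388 cells on day 0. Drugs in distilled water were given ip (0.1 mL/10 g body weight) daily D1-5. Vehicle, 5-fluorouracil and BD 84 were given the same way. T/C = median survival day of treated / controls × 100; T/C > 128% was significant; cures counted at D60.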

Mus musculus [5] = assay: Weight change in g when a dose of 10 mg/kg administered intraperitoneally to P388 leukemia model; type: functional; settings: route intraperitoneal
Outline: (§4)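 P388 model with a single ip dose. Mice (10 per group) were inoculated ip at D0 with 10^6 P388 cells and given one ip drug dose at D1. Body-weight change (g), median survival day, T/C and survivors at D30 were recorded.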

Mus musculus [6] = assay: Weight change in g when a dose of 20 mg/kg administered intraperitoneally to P388 leukemia model; type: functional; settings: route intraperitoneal; outline: as §4
Mus musculus [7] = assay: Antitumor activity against P388 leukemia in mice at a dose of 2.5 mg/kg administered intraperitoneally for 5 days; type: functional; settings: route intraperitoneal; outline: as §3
Mus musculus [8] = assay: Survivors at day 30 when a dose of 10 mg/kg to P388 leukemia model; 0/10; type: functional; outline: as §1
Mus musculus [9] = assay: Survivors at day 30 when a dose of 50 mg/kg administered intravenously to P388 leukemia mice model; 0/10; type: functional; settings: route intravenous
Mus musculus [10] = assay: Antitumor activity against B16 melanoma cells at a dose of 1.25 mg/kg administered intraperitoneally to mice; type: functional; settings: route intraperitoneal; outline: as §2
Mus musculus [11] = assay: Antitumor activity against B16 melanoma cells at a dose of 10 mg/kg administered intraperitoneally to mice; type: functional; settings: route intraperitoneal; outline: as §2
Mus musculus [12] = assay: Weight change in g when a dose of 80 mg/kg administered intraperitoneally to P388 leukemia model; type: functional; settings: route intraperitoneal
Outline: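 P388 leukemia cells (10^6 viable) inoculated ip on day 0 into CDF1 hybrid male or female mice, 10 per test group. Drug dissolved in distilled water and given as a single ip dose on day 1. Body weight change (g) recorded for each dose group, alongside median survival day, T/C and survivors at D30, against vehicle controls (20 mice).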

Mus musculus [13] = assay: Weight change in g when a dose of 1.25 mg/kg administered intraperitoneally to B16 melanoma infected mice; type: functional; settings: route intraperitoneal
Outline: (§5)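 Hybrid BDF1 mice were inoculated ip at D0 with 0.5 mL of B16 melanoma homogenate (1 g tumor in 10 mL physiological serum). Drug was given ip daily on days 1-9, with cis-platinum 0.5 mg/kg as positive control on the same schedule.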

Mus musculus [14] = assay: Antitumor activity against P388 leukemia in mice at a dose of 5 mg/kg administered intraperitoneally for 5 days; type: functional; settings: route intraperitoneal
Outline: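 CDF1 hybrid male or female mice, 10 per group, were inoculated ip on day 0 with 10^6 viable P388 leukemia cells. Drug in distilled water was given ip (0.1 mL/10 g body weight) daily on days 1-5, with vehicle, 5-fluorouracil and BD 84 controls given the same way. T/C = median survival of treated/controls × 100; T/C > 128% counted as significant.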

Mus musculus [15] = assay: Median survival day in P388 leukemia model when a dose of 20 mg/kg administered intraperitoneally; type: functional; settings: route intraperitoneal; outline: as §1
Mus musculus [16] = assay: Survivors at day 60 when a dose of 10 mg/kg to B16 melanoma infected mice; 0/10
Mus musculus [17] = assay: Median survival day in P388 leukemia model when a dose of 40 mg/kg administered intraperitoneally; type: functional; settings: route intraperitoneal; outline: as §1
Mus musculus [18] = assay: Antitumor activity against P388 cells at a dose of 10 mg/kg administered intraperitoneally P388 Leukemia model; type: functional; settings: route intraperitoneal
Outline: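 Mice were inoculated ip with 10^6 P388 leukemia cells at D0, then given a single ip drug dose on D1. Weight change was recorded. T/C % = median survival day of treated / controls × 100; survivors counted at D30; 10 mice per dose group, 20 controls.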

Mus musculus [19] = assay: Antitumor activity against B16 melanoma cells at a dose of 5 mg/kg administered intraperitoneally to mice; type: functional; settings: route intraperitoneal; outline: as §2
Mus musculus [20] = assay: Median survival day of P388 leukemia infected mice, when a dose of 5 mg/kg administered intraperitoneally; type: functional; settings: route intraperitoneal; outline: as §1
Mus musculus [21] = assay: Antitumor activity against P388 cells at a dose of 50 mg/kg administered intravenously to mice; type: functional; settings: route intravenous
Outline: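 P388 (10^6 cells) or L1210 (10^5 cells) leukemia was inoculated ip in mice at D0, followed by a single iv drug treatment on D1. Weight change was recorded. T/C % = median survival day of treated / controls × 100; survivors noted at D30; 10-15 mice per group.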

Mus musculus [22] = assay: Weight change in g when a dose of 2.5 mg/kg administered intraperitoneally to B16 melanoma infected mice; type: functional; settings: route intraperitoneal; outline: as §5
Mus musculus [23] = assay: Survivors at day 30 when a dose of 20 mg/kg administered to P388 leukemia model when tested in 10 mice; type: functional; outline: as §1

## CCN(CC)CCCNc1ncc(C)c2c1c1cc(O)ccc1n2C
Calf thymus DNA
  K aff: 240000 M⁻¹
L1210
  IC50: 30 nM
Mus musculus [1]
  Median survival day: 32.25
Mus musculus [2]
  Median survival day: 17.8
Mus musculus [3]; 2.5 mg/kg
  T/C: 145% and 170%
Mus musculus [4]
  T/C: 205%
Mus musculus [5]
  Weight change: -0.6 g
Mus musculus [6]
  Weight change: -1.2 g
Mus musculus [7]
  T/C: 149%
Mus musculus [8]
  Survivors: 0
Mus musculus [9]
  Survivors: 0
Mus musculus [10]
  T/C: 133%
Mus musculus [11]
  T/C: 79%
Mus musculus [12]; dose 20 mg/kg, in the assay text read “20 mg/kg” for “80 mg/kg”
  Weight change: -1.2 g
Mus musculus [13]
  Weight change: -2.5 g
Mus musculus [14]
  T/C: 166%
Mus musculus [15]
  Median survival day: 20.8
Mus musculus [16]
  Survivors: 0

## CCN(CC)CCCNc1[nH]cc(C)c2nc3ccc(O)cc3c1-2
Calf thymus DNA
  K aff: 200000 M⁻¹
L1210
  IC50: 60 nM
Mus musculus [2]
  Median survival day: 15.1
Mus musculus [17]
  Median survival day: 15.9
Mus musculus [18]
  T/C: 129%
Mus musculus [3]
  T/C: 124%
Mus musculus [4]
  T/C: 185%
Mus musculus [19]
  T/C: 174%
Mus musculus [5]
  Weight change: 1.2 g
Mus musculus [6]
  Weight change: 0.2 g
Mus musculus [7]
  T/C: 162%
Mus musculus [8]
  Survivors: 0
Mus musculus [11]
  T/C: 205%
Mus musculus [12]
  Weight change: -1.7 g
Mus musculus [14]
  T/C: 170%
Mus musculus [15]
  Median survival day: 16.25

## Cc1cnc(NCCCN(C)C)c2c3cc(O)ccc3n(C)c12
Calf thymus DNA
  K aff: 270000 M⁻¹
L1210
  IC50: 10 nM
Mus musculus [20]
  Median survival day: 19.75
Mus musculus [21]
  T/C: 163%
Mus musculus [3]
  T/C: 134%
Mus musculus [19]
  T/C: 206%
Mus musculus [22]
  Weight change: 0.1 g
Mus musculus [7]
  T/C: 184%
Mus musculus [23]
  Survivors: 1
Mus musculus [10]
  T/C: 123%
Mus musculus [11]
  T/C: 48%
Mus musculus [13]
  Weight change: 1 g
Mus musculus [14]
  T/C: 236%
